# Source: PubChem (Broad Institute)
# DYRK1A inh = rat Dyrk1A kinase inhibitors, primary screen, biochemical, single point, plate reader; ADP-Glo luminescence, NFATc1 peptide; inhibition, % at 12.5 µM; AID 504441, 2011; Dual specificity tyrosine-phosphorylation-regulated kinase 1A (Rattus norvegicus), Q63470; hit rate 0.43% among 310,000; in the data active = inhibition above about 50%
# GSK3 alpha inh = blockers of GSK3A enzyme activity – biochemical, luminescence, cell-free homogeneous, HTS, primary screen. Glycogen synthase kinase-3 alpha (Homo sapiens), P49840. GSK-3 alpha kinase, ADP-Glo luminescence, 60 min. inhibition, % at 10 µM. hit rate 0.1% among 320,000. AID 2650, 2010;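 active = more than half of replicates show inhibition above 20%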;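 note: GST-tagged GSK-3 alpha with peptide substrate and 25 µM ATP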
# STK33 inh = inhibitors of purified STK33 kinase, primary screen, biochemical, ADP-Glo luminescence, homogeneous, cell-free | MBP phosphorylation | inhibition, % at 10 µM | hit rate 0.073% among 320,000;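 active = inhibition at or above 25%, using the most active replicate where run in duplicate; inactive = inhibition below 25%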
# GSK3B inh = human GSK3beta kinase inhibitors, primary screen, biochemical, cell-free homogeneous, HTS | GST-GSK3beta kinase, ADP-Glo luminescence, 60 min; stronger effect = lower value | activity score (negative = inhibition), % at 10 µM | hit rate 0.038% among 300,000 | AID 2097, 2009;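 active = more than half of replicate wells score below -50%, meaning over 50% inhibition versus plate controls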
#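 Assay system: GST-fused GSK3beta enzyme, cell-free / Medium: Tris pH 7.5 buffer with MgCl2, DTT, BSA, heparin / Also added: peptide substrate plus 25 µM ATP (final) / Compound: 10 µM single point / Timing: kinase reaction with compound 60 min at room temperature / Detection: ADP-Glo luminescence / Benchmarks: DMSO neutral wells and GW8510 at 20 µM as positive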
# CDK5 inh = inhibitors of human CDK5/p35 kinase, primary screen, biochemical, single concentration; Cyclin-dependent kinase 5 (Homo sapiens) + Cyclin-dependent kinase 5 activator 1 (Homo …; Recombinant CDK5/p35, ADP-Glo luminescence, 60 min; inhibition, % at 10 µM; hit rate 0.01% among 330,000;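 active = highest replicate inhibition of at least 50% and at least 75% of replicates reaching 50%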
# ADP-Glo artifact = ADP-Glo luciferase interference without Dyrk1A, dose response, artefact control for Dyrk1A inhibitor project, biochemical, luminescence, cherry-pick, set 02. shares compounds with DYRK1A inh. ADP-Glo luciferase artifact assay, no Dyrk1A. AC50, µM (doses to about 12 µM). 1,300 tested, under 10 active. AID 588348, 2011;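 active = fitted half-maximal dose AC50 no more than ten times the top valid tested dose, with luminescence dropping as dose rises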
# Numbers stand for hits; n = inactive; x = no result shown. Shown is part of a subset that was picked to be rich in hits.
SMILES,DYRK1A inh,GSK3 alpha inh,STK33 inh,GSK3B inh,CDK5 inh,ADP-Glo artifact
COc1ccccc1NC(=O)CCNC(=O)c1ccc(C)cc1,n,n,n,n,n,x
COc1ccc(OCC(=O)Nc2ccc(Cl)cc2)cc1,n,n,n,n,n,x
CCCCCC1CC(CC(C)C(=O)Nc2nncs2)C(=O)O1 (centres undefined),57,n,n,n,n,n
O=C(Nc1nc(-c2ccncc2)cs1)c1ccco1,76.3,n,n,n,n,n
O=C(O)/C(=C\c1ccc(Br)cc1)NC(=O)c1cccs1,n,n,n,n,n,x
